How the values were obtained:
BT-474 [1] = experiment: Potentiation of lapatinib-induced growth inhibition of human BT474 cells at 10 uM after 72 hrs by cell titer-glo based luminescence assay; format: functional; settings: BT-474, 72 h, read-out: GI
Outline: (§1)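 Cells were trypsinised and seeded at 5000 cells/well, then cultured 24 h at 37 °C. Compound was added at 10 µM, alone or with 1 µM lapatinib, and incubated 72 h at 37 °C. CellTiter-Glo reagent was added at a volume equal to the medium, followed by 3 min shaking and 10 min at room temperature. Luminescence (ATP) was read and normalised to the blank control group.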

[2] = Growth inhibition of human BT/LapR1.0 cells at 10 uM after 72 hrs by cell titer-glo based luminescence assay; settings: read-out: GI; outline: as §1
BT-474 [3] = experiment: Potentiation of lapatinib-induced growth inhibition of human BT474 cells assessed as coefficient of drug interaction after 72 hrs by cell titer-glo based luminescence assay; format: functional
[4] = target: Chaperone protein DnaK (Escherichia coli) (UniProt P0A6Y8); experiment: Inhibition of Escherichia coli DnaK ATPase activity at 200 uM incubated on shaker for 10 mins followed by 30 mins incubation by malachite green reagent based colorimetric assay
Homo sapiens [5] = organism: Homo sapiens; experiment: Inhibition of HSP70 in human BT/LapR1.0 cells assessed as potentiation of 1 uM of lapatinib-induced growth inhibition at 10 uM after 72 hrs by cell titer-glo based luminescence assay; outline: as §1
[6] = Growth inhibition of human BT474 cells at 10 uM after 72 hrs by cell titer-glo based luminescence assay; design: species or system BT-474; settings: read-out: GI; outline: as §1
Homo sapiens [7] = organism: Homo sapiens; experiment: Inhibition of HSP70 in human BT/LapR1.0 cells assessed as potentiation of 1 uM of lapatinib-induced growth inhibition after 72 hrs by measuring coefficient of drug interaction by cell titer-glo based luminescence assay

Row | Compound | inhibition of growth at 10 µM (BT-474 [1]) [%] | inhibition at 72 h, 10 µM [2] [%] | Activity (BT-474 [3]) | inhibition [4] [%] | growth inhibition (GI) (Homo sapiens [5]) [%] | inhibition at 72 h, 10 µM [6] [%] | Activity (Homo sapiens [7])
1 | COc1cc(/C=C/C(=O)NC(NC(=O)Nc2ccccn2)C(C)C)cc(OC)c1OC (configuration not stated) | 86.2 | 18.2 | <1 | < 20 | 57.6 | 12.4 | < 1
2 | CC(C)(C)C(NC(=O)/C=C/c1ccccc1)NC(=S)Nc1ccccc1 (configuration not stated) | 83.5 | 11.4 | 0.85 | < 20 | 33 | 9.6 | < 1
3 | COc1cc(/C=C/C(=O)NC(CC(C)C)NC(=S)Nc2ccccc2)cc(OC)c1OC (configuration not stated) | 76.6 | 9.4 | <1 | 50.4 | 42.2 | 7.3 | < 1
4 | CC(C)CC(NC(=O)/C=C/c1ccccc1)NC(=S)Nc1ccccc1 (configuration not stated) | 85 | 13.6 | 0.86 | < 20 | 36.9 | 17.7 | < 1
5 | COc1cc(/C=C/C(=O)NC(CC(C)C)NC(=S)Nc2ccccn2)cc(OC)c1OC (configuration not stated) | 87.8 | 38.7 | <1 | < 20 | 61 | 24.9 | < 1
6 | COc1cc(/C=C/C(=O)NC(NC(=S)Nc2ccccc2)C2CC2)cc(OC)c1OC (configuration not stated) | 85.2 | 13.7 | <1 | 50.5 | 56 | 12.2 | < 1
7 | COc1cc(/C=C/C(=O)NC(CC(C)C)NC(=S)NC2CCCCC2)cc(OC)c1OC (configuration not stated) | 83.4 | 38.8 | 0.73 | 46.2 | 48.1 | 16.5 | < 1
8 | CNC(=S)NC(CC(C)C)NC(=O)/C=C/c1cc(OC)c(OC)c(OC)c1 (configuration not stated) | 79.8 | 13 | <1 | < 20 | 30.9 | 10.5 | < 1
9 | COc1cc(/C=C/C(=O)NC(NC(=S)Nc2cccnc2)C2CC2)cc(OC)c1OC (configuration not stated) | 85.2 | 12.3 | <1 | < 20 | 55.7 | 8.6 | < 1
10 | O=C(/C=C/c1ccccc1)NC(NC(=S)Nc1ccccn1)C1CC1 (configuration not stated) | 78.8 | 6 | <1 | < 20 | 25.2 | 2.4 | < 1
11 | CC(C)(C)CC(NC(=O)/C=C/c1ccccc1)NC(=S)Nc1ccccc1 (configuration not stated) | 84.9 | 34.6 | 0.79 | < 20 | 53 | 11.3 | < 1
12 | COc1cc(/C=C/C(=O)NC(CC(C)C)NC(=S)Nc2cccnc2)cc(OC)c1OC (configuration not stated) | 79.1 | 10.5 | <1 | 38.5 | 54.2 | 9.2 | < 1
13 | CC(C)C(NC(=O)/C=C/c1ccccc1)NC(=S)NC1CCCCC1 (configuration not stated) | 80.6 | 13.3 | <1 | < 20 | 75.8 | 10.3 | < 1
14 | COc1cc(/C=C/C(=O)NC(CC(C)(C)C)NC(=S)Nc2cccnc2)cc(OC)c1OC (configuration not stated) | 89.9 | 19.3 | 0.81 | 47.1 | 59.9 | 22.1 | < 1
15 | COc1cc(/C=C/C(=O)NC(CC(C)(C)C)NC(=S)Nc2ccccc2)cc(OC)c1OC (configuration not stated) | 90.9 | 40.9 | 0.65 | 44.1 | 62.3 | 19 | < 1
16 | O=C(/C=C/c1ccccc1)NC(NC(=S)Nc1ccccc1)C1CC1 (configuration not stated) | 81.4 | 8.7 | <1 | < 20 | 27.8 | 3.8 | < 1
17 | CC(C)C(NC(=O)/C=C/c1ccccc1)NC(=S)Nc1ccccc1 (configuration not stated) | 82 | 11.5 | <1 | < 20 | 30 | 9.4 | < 1
18 | CC(C)CC(NC(=O)/C=C/c1ccccc1)NC(=S)NC1CCCCC1 (configuration not stated) | 84 | 19.8 | 0.77 | 58.4 | 33.4 | 13.5 | < 1
19 | COc1cc(/C=C/C(=O)NC(NC(=S)Nc2ccccc2)C(C)(C)C)cc(OC)c1OC (configuration not stated) | 83.2 | 2.9 | <1 | < 20 | 48.8 | 2.2 | < 1
20 | Cc1ccccc1NC(=S)NC(CC(C)(C)C)NC(=O)/C=C/c1ccccc1 (configuration not stated) | 84.2 | 18.9 | 0.74 | 41 | 41 | 18.2 | 0.79
21 | COc1cc(/C=C/C(=O)NC(NC(=S)Nc2ccccn2)C2CC2)cc(OC)c1OC (configuration not stated) | 87.8 | 17.4 | <1 | < 20 | 59.6 | 20.1 | < 1
22 | COc1cc(/C=C/C(=O)NC(NC(=S)Nc2ccccc2C)C(C)(C)C)cc(OC)c1OC (configuration not stated) | 81.4 | 9.9 | <1 | 50.5 | 30.1 | 8.2 | < 1
23 | Cc1ccccc1NC(=S)NC(CC(C)C)NC(=O)/C=C/c1ccccc1 (configuration not stated) | 81.6 | 12.8 | 0.84 | < 20 | 23.3 | 9.8 | < 1
24 | COc1cc(/C=C/C(=O)NC(NC(=O)Nc2ccccc2)C(C)C)cc(OC)c1OC (configuration not stated) | 79.1 | 11.4 | <1 | – | 32.8 | 4.8 | < 1

Source: ChEMBL document CHEMBL3853294, “Design, synthesis and biological evaluation of novel HSP70 inhibitors: N, N'-disubstituted thiourea derivatives” (Eur J Med Chem, 2016)
